Measurements: ChEMBL document CHEMBL4673192, “Structure-activity relationship studies on 2,5,6-trisubstituted benzimidazoles targeting Mtb-FtsZ as antitubercular agents” (RSC Med Chem, 2021)
Values after ≈ are worked out from the molar mass of the structure shown.

Assays:
[1] = test system: Mycobacterium tuberculosis; test: Antitubercular activity against Mycobacterium tuberculosis H37Rv incubated for 6 days by alamar blue assay; type: functional; conditions: 144 h, time 6 day
Method in brief: (§1)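 MABA (protocol A): Mtb H37Rv grown in 7H9 with 10% OADC and 0.05% Tween-80 and used at mid-log phase. Compounds from DMSO stocks were serially diluted 2-fold, and the inoculum was set to OD600 0.005. Plates were incubated 6 days at 37 °C, then Alamar Blue was added for a further 24 h. MIC is the lowest concentration (μg mL−1) preventing the colour change.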

[2] = Cytotoxicity against human WI-38 cells assessed as reduction in cell viability at 20 uM incubated for 72 hrs by MTT assay relative to control; type: cell-based; conditions: read-out: INH
Method in brief: (§2)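 MTT assay: cells were seeded at 2500/well and attached overnight to 70–90% confluency (HepG2 in RPMI-1640, WI-38 in DMEM, each with 10% FBS). Compound was given at 20 μM final with 0.5% DMSO for 72 h. MTT was applied for 4 h in the dark and the formazan dissolved in DMSO, with OD read at 570 nm. % inhibition is relative to the DMSO control, mean of triplicate.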

[3] = Cytotoxicity against human HepG2 cells assessed as reduction in cell viability at 20 uM incubated for 72 hrs by MTT assay relative to control; type: cell-based; conditions: read-out: INH; method in brief: as §2
[4] = test system: Mycobacterium tuberculosis; test: Antitubercular activity against Mycobacterium tuberculosis H37Rv by microplate alamar blue assay; type: functional; method in brief: as §1
[5] = test system: Mycobacterium tuberculosis; test: Antitubercular activity against Mycobacterium tuberculosis H37Rv infected in immune compromised GKO mouse assessed as lung log CFU reduction; type: functional
[6] = test system: Mycobacterium tuberculosis; test: Antitubercular activity against Mycobacterium tuberculosis H37Rv infected in immune compromised GKO mouse assessed as spleen log CFU reduction; type: functional
[7] = test system: Mycobacterium tuberculosis; test: Antitubercular activity against mid logarithmic stage Mycobacterium tuberculosis H37Rv incubated for 6 days by alamar blue assay; type: functional; conditions: 144 h, time 6 day
Method in brief: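 Protocol B: the mid-log H37Rv culture (OD580 0.4) was diluted 1:100 and mixed with an equal volume of serially diluted compound (DMSO). After 6 days at 37 °C, Alamar blue plus 20% Tween 80 was added. Plates were read 24 h later at 570 nm against a 600 nm reference. Untreated inoculum wells gave the survival-inhibition curve, and rifampicin served as positive control.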

[8] = Therapeutic index, ratio of IC50 for human WI-38 cells to MIC for Mycobacterium tuberculosis H37Rv; type: toxicity; conditions: read-out: TI
WI-38 = test: Cytotoxicity against human WI-38 cells assessed as reduction in cell viability incubated for 72 hrs by MTT assay; type: cell-based; conditions: WI-38, 72 h

| SMILES | MIC99 [1] [µg/mL] | other results |
| --- | --- | --- |
| CN(C)c1cc2[nH]c(Cc3ccccc3)nc2cc1NC(=O)C(C)(C)C | > 10 |  |
| CCCCOC(=O)Nc1cc2nc(CN(CCC)CCC)[nH]c2cc1N(C)C | 0.16 (≈ 0.411 µM) | cytotoxicity at 72 h, 20 µM [2]: 4%; cytotoxicity at 72 h, 20 µM [3]: 0% |
| CCCCOC(=O)Nc1cc2nc(CN(C)c3ccccc3)[nH]c2cc1N(C)C | 0.16 (≈ 0.405 µM) |  |
| CCC(CC)c1nc2cc(NC(=O)c3ccc(C)cc3)c(N(C)C)cc2[nH]1 | 0.5 (≈ 1.37 µM) |  |
| CCC(CC)C(=O)Nc1cc2nc(C3CCCC3)[nH]c2cc1N(C)C | > 50 |  |
| CCCCOC(=O)Nc1cc2nc(-c3cccs3)[nH]c2cc1N(C)C | > 10 |  |
| COc1ccccc1C(=O)Nc1cc2nc(C3CCCC3)[nH]c2cc1N(C)C | 12.5 (≈ 33 µM) |  |
| CN(C)c1cc2[nH]c(C3CCCCC3)nc2cc1NC(=O)c1ccc(C(F)(F)F)cc1F |  | MIC [4]: 0.16 µg/mL (≈ 0.357 µM); Activity [5]: 5.7 log10CFU; Activity [6]: 3.9 log10CFU |
| Cc1ccc(C(=O)Nc2cc3nc(Cc4ccccc4)[nH]c3cc2N(C)C)cc1 | 1.56 (≈ 4.06 µM) |  |
| CN(C)c1cc2[nH]c(C3CCOCC3)nc2cc1NC(=O)c1ccc(OC(F)(F)F)cc1F | 10 (≈ 21.4 µM) |  |
| CN(C)c1cc2[nH]c(C3CCCC3)nc2cc1NC(=O)c1ccc(OC(F)(F)F)cc1 | 1.56 (≈ 3.61 µM) |  |
| CCCCOC(=O)Nc1cc2nc(CN3CCCC3)[nH]c2cc1N(C)C | 2.4 (≈ 6.68 µM) | MIC99 [7]: 1.6 µg/mL (≈ 4.45 µM) |
| CCC(CC)c1nc2cc(NC(=O)c3ccc(F)cc3F)c(N(C)C)cc2[nH]1 | 0.71 (≈ 1.84 µM) |  |
| CCCCOC(=O)Nc1cc2nc(Cc3ccccc3)[nH]c2cc1N(C)C | < 0.078 | cytotoxicity at 72 h, 20 µM [2]: 93%; cytotoxicity at 72 h, 20 µM [3]: 80% |
| CN(C)c1cc2[nH]c(CN(C)c3ccccc3)nc2cc1NC(=O)c1ccc(F)cc1F | 1.25 (≈ 2.87 µM) |  |
| CN(C)c1cc2[nH]c(C3CCCC3)nc2cc1NC(=O)c1ccc(F)cc1 | 0.78 (≈ 2.13 µM) |  |
| CN(C)c1cc2[nH]c(Cc3ccccc3)nc2cc1NC(=O)c1ccc(F)cc1 | 0.63 (≈ 1.62 µM) |  |
| CCCCOC(=O)Nc1cc2nc(Sc3ccccc3)[nH]c2cc1N(C)C | 0.31 (≈ 0.806 µM) |  |
| CCCCOC(=O)Nc1cc2nc(SC(C)C)[nH]c2cc1N(C)C | 0.31 (≈ 0.884 µM) |  |

| SMILES | MIC99 [1] [µg/mL] | other results |
| --- | --- | --- |
| CCC(CC)c1nc2cc(NC(=O)c3ccc(OC)c(OC)c3)c(N(C)C)cc2[nH]1 | 12.5 (≈ 30.4 µM) |  |
| CN(C)c1cc2[nH]c(C3CCOCC3)nc2cc1NC(=O)c1ccc(OC(F)(F)F)cc1 | > 10 |  |
| CCC(CC)c1nc2cc(NC(=O)c3ccc(F)cc3)c(N(C)C)cc2[nH]1 | 0.78 (≈ 2.12 µM) |  |
| Cc1ccc(C(=O)Nc2cc3nc(CN(C)c4ccccc4)[nH]c3cc2N(C)C)cc1 | 1.25 (≈ 3.02 µM) |  |
| CCCCOC(=O)Nc1cc2nc(SCC)[nH]c2cc1N(C)C | 1.2 (≈ 3.57 µM) | MIC99 [7]: 0.16 µg/mL (≈ 0.476 µM) |
| CN(C)c1cc2[nH]c(C3CCCC3)nc2cc1NC(=O)c1ccccc1 | 1.56 (≈ 4.48 µM) |  |
| CCCCOC(=O)Nc1cc2nc(C3CCCCC3)[nH]c2cc1N(C)C | 0.06 (≈ 0.167 µM) | MIC99 [7]: 0.008 µg/mL (≈ 0.0223 µM) |
| CCC(CC)C(=O)Nc1cc2nc(Cc3ccccc3)[nH]c2cc1N(C)C | > 10 |  |
| CN(C)c1cc2[nH]c(Cc3ccccc3)nc2cc1NC(=O)c1ccc(OC(F)(F)F)cc1 | 1.25 (≈ 2.75 µM) |  |
| CCCc1ccc(C(=O)Nc2cc3nc(CN(C)c4ccccc4)[nH]c3cc2N(C)C)cc1 | 5 (≈ 11.3 µM) |  |
| CN(C)c1cc2[nH]c(C3CCCC3)nc2cc1NC(=O)c1ccc(F)cc1F | 0.625 (≈ 1.63 µM) |  |
| Cc1ccc(C(=O)Nc2cc3nc(C4CCCC4)[nH]c3cc2N(C)C)cc1 | 0.625 (≈ 1.72 µM) |  |
| CN(C)c1cc2[nH]c(CN(C)c3ccccc3)nc2cc1NC(=O)c1ccc(OC(F)(F)F)cc1F | 0.29 (≈ 0.578 µM) | cytotoxicity at 72 h, 20 µM [2]: 59%; cytotoxicity at 72 h, 20 µM [3]: 30%; MIC99 [7]: 0.19 µg/mL (≈ 0.379 µM) |
| CCC(CC)c1nc2cc(NC(=O)c3ccccc3OC)c(N(C)C)cc2[nH]1 | 1.56 (≈ 4.1 µM) |  |
| CCCCOC(=O)Nc1cc2nc(CN3CCOCC3)[nH]c2cc1N(C)C | 2.4 (≈ 6.39 µM) | MIC99 [7]: 1.6 µg/mL (≈ 4.26 µM) |
| CN(C)c1cc2[nH]c(C3CCCC3)nc2cc1NC(=O)C(C)(C)C | 50 (≈ 152 µM) |  |
| CN(C)c1cc2[nH]c(C3CCCC3)nc2cc1NC(=O)C1CCC1 | > 10 |  |
| CCCCOC(=O)Nc1cc2nc(SCC3CCCCC3)[nH]c2cc1N(C)C | 0.015 (≈ 0.0371 µM) | selectivity ratio [8]: > 100; cytotoxicity at 72 h, 20 µM [2]: 52%; cytotoxicity at 72 h, 20 µM [3]: 0%; IC50 (WI-38): 20 µM; MIC99 [7]: 0.0039 µg/mL (≈ 0.00964 µM) |
| CN(C)c1cc2[nH]c(Cc3ccccc3)nc2cc1NC(=O)c1ccccc1 | 1.25 (≈ 3.37 µM) |  |

| SMILES | MIC99 [1] [µg/mL] | other results |
| --- | --- | --- |
| COc1ccc(C(=O)Nc2cc3nc(Cc4ccccc4)[nH]c3cc2N(C)C)cc1 | 1.25 (≈ 3.12 µM) |  |
| CCCCOC(=O)Nc1cc2nc(SC)[nH]c2cc1N(C)C | 9.6 (≈ 29.8 µM) | MIC99 [7]: 1.28 µg/mL (≈ 3.97 µM) |
| CCCCOC(=O)Nc1cc2nc(C(CC)CC)[nH]c2cc1N(C)C | 0.078 (≈ 0.225 µM) | cytotoxicity at 72 h, 20 µM [2]: 77%; cytotoxicity at 72 h, 20 µM [3]: 32% |
| CN(C)c1cc2[nH]c(Cc3ccccc3)nc2cc1NC(=O)c1ccc(C(C)(C)C)cc1 | 0.33 (≈ 0.774 µM) |  |
| CCCCOC(=O)Nc1cc2nc(SCc3ccccc3)[nH]c2cc1N(C)C | 0.31 (≈ 0.778 µM) |  |
| CCCCOC(=O)Nc1cc2nc(C3CCOCC3)[nH]c2cc1N(C)C | > 2.5 |  |
| CN(C)c1cc2[nH]c(C3CCCC3)nc2cc1NC(=O)c1ccc(C(C)(C)C)cc1 | 0.78 (≈ 1.93 µM) |  |
| CCC(CC)c1nc2cc(NC(=O)c3ccc(OC(F)(F)F)cc3)c(N(C)C)cc2[nH]1 | 0.31 (≈ 0.714 µM) |  |
| CCCCOC(=O)Nc1cc2nc(C(C)C)[nH]c2cc1N(C)C | 1.25 (≈ 3.93 µM) |  |
| CN(C)c1cc2[nH]c(CN(C)c3ccccc3)nc2cc1NC(=O)c1ccc(C(C)(C)C)cc1 | 2.5 (≈ 5.49 µM) |  |
| CCC(CC)c1nc2cc(NC(=O)c3ccccc3)c(N(C)C)cc2[nH]1 | 1.56 (≈ 4.45 µM) |  |
| CCCCOC(=O)Nc1cc2nc(CN3CCCCC3)[nH]c2cc1N(C)C | 0.14 (≈ 0.375 µM) | cytotoxicity at 72 h, 20 µM [2]: 60%; cytotoxicity at 72 h, 20 µM [3]: 0%; MIC99 [7]: 0.09 µg/mL (≈ 0.241 µM) |
| CN(C)c1cc2[nH]c(C3CCCCC3)nc2cc1NC(=O)c1ccc(OC(F)(F)F)cc1F | 0.16 (≈ 0.344 µM) | cytotoxicity at 72 h, 20 µM [2]: 78%; MIC [4]: 0.16 µg/mL (≈ 0.344 µM); cytotoxicity at 72 h, 20 µM [3]: 57%; Activity [5]: 5.7 log10CFU; Activity [6]: 3.9 log10CFU; MIC99 [7]: 0.019 µg/mL (≈ 0.0409 µM) |
| COc1ccc(C(=O)Nc2cc3nc(C4CCCC4)[nH]c3cc2N(C)C)cc1 | 1.25 (≈ 3.3 µM) |  |
| CCCCOC(=O)Nc1cc2nc(C3CCCC3)[nH]c2cc1N(C)C | 0.31 (≈ 0.9 µM) | cytotoxicity at 72 h, 20 µM [2]: 86%; cytotoxicity at 72 h, 20 µM [3]: 42% |
| COc1ccc(CC(=O)Nc2cc3nc(CN(C)c4ccccc4)[nH]c3cc2N(C)C)cc1 | > 10 |  |
| CC(C)c1nc2cc(NC(=O)c3ccc(C(C)(C)C)cc3)c(N(C)C)cc2[nH]1 | 0.78 (≈ 2.06 µM) |  |
| CN(C)c1cc2[nH]c(Cc3ccccc3)nc2cc1NC(=O)c1ccc(F)cc1F | 0.63 (≈ 1.55 µM) |  |
| CCCCOC(=O)Nc1cc2nc(SC3CCCCC3)[nH]c2cc1N(C)C |  | cytotoxicity at 72 h, 20 µM [2]: 87%; cytotoxicity at 72 h, 20 µM [3]: 50%; MIC99 [7]: < 0.0081 µg/mL |
